Bioassay records (PubChem BioAssay)
Shown is part of a subset that was picked to be rich in hits.
S1P3 antag: blocks the human S1P3 receptor. Q99500. CHO S1P3 NFAT-BLA reporter, FRET fluorescence, antagonist mode. inhibition, % at 4.98 µM. hit rate 0.27% among 170,000. AID 485;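 active = inhibition above the plate cutoff, the mean inhibition of test wells on that plate plus 3 SD, cut at about 28% in these data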;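 note: cells challenged with S1P at its EC80 of 0.8 µM; blue over green emission ratio from cleaved BLA substrate after 4 h stimulation; 0% = S1P-stimulated wells and 100% = unstimulated DMSO-only wells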
S1P4 antag: antagonists of human S1P4 receptor; O95977; S1P4-expressing cells, antagonist mode, reporter read-out; inhibition, % at 4.98 µM; hit rate 0.26% among 220,000; in the data active = inhibition above about 29%;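 note: 0% = wells stimulated with agonist and 100% = vehicle wells without agonist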
Target sequence (O95977 whole entry, looked up): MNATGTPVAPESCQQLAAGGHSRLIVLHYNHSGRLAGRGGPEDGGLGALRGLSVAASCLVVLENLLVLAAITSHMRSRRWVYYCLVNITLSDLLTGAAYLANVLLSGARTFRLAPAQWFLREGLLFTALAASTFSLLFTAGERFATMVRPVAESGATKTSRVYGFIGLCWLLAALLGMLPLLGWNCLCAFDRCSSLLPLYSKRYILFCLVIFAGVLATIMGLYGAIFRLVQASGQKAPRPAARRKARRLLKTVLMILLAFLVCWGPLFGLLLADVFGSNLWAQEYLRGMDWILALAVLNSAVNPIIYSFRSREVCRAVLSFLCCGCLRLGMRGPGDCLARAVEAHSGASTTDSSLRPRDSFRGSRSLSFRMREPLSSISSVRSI
S1P4 agonist: agonists of human S1P4 receptor; S1P4-expressing cell line, agonist reporter assay; activation, % at 4.98 µM; O95977; hit rate 0.35% among 220,000; in the data active = activation above about 11%;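 note: 0% = DMSO vehicle and 100% = reference agonist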
MDM2 E3 inh: Mdm2 E3 ligase (human) inhibition. hit rate 0.11% among 210,000. signal enhancement, % at 5 µM. cell-based MDM2 ubiquitination luciferase reporter, 2 h; 0 = plate control, 100 = twice control, blank-subtracted;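 active = signal enhancement of 30% or more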;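 note: luminescence tracks abundance of the self-degrading MDM2-luciferase fusion protein; higher signal means inhibition of MDM2 E3 ligase activity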
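Buffer or medium: Cells held in DMEM | Assay system: Stable mammalian line carrying autodegrading MDM2–luciferase fusion reporter | Quantity: 2000 cells/well | Times: 4 h settle plus 2 h compound, 37 °C | Doses: One concentration, 5 µM, with 0.2% DMSO | Technique: Luminescence with SteadyLite reagent, 15 min at room temperature | Benchmarks: Plate controls and plate blanks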
Lmaj promast: inhibitors of Leishmania major promastigote growth | Leishmania major promastigotes, resazurin fluorescence viability | inhibition, % at 10 µM | hit rate 9% among 200,000; in the data active = inhibition above about 50%;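 note: promastigotes grown with compound for 44 hours at 28 °C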
Starred values were filed as active, the others as inactive; x = no result given.

SMILES | S1P3 antag | S1P4 antag | S1P4 agonist | MDM2 E3 inh | Lmaj promast
CCOC(=O)C1CCN(C(=O)Nc2ccc3nc(-c4ccco4)c(-c4ccco4)nc3c2)CC1 | x | 2 | 2 | -7 | 96*
O=C(N/N=C/c1ccc([N+](=O)[O-])o1)c1cn2ccc3ccccc3c2n1 | -5 | -18 | -1 | -9 | x
CCCC(c1nnnn1C(C)(C)CC)N1CCN(C2CCCC2)CC1 (stereo unspecified) | -7 | -5 | -4 | -11 | 20
O=C(c1ccc(Br)o1)N1CCc2ccccc21 | -3 | -20 | 0 | -12 | -8
OCCCCNCc1ccc(OCc2ccccc2)cc1 | -6 | -1 | 0 | -15 | 90*
COc1ccc(CCN(C(=O)C(F)(F)F)C(C(=O)NC2CCCCC2)c2ccc(C)s2)cc1OC (stereo unspecified) | x | -14 | -1 | -32 | 46
Cc1cc(C(=O)N/N=C/C=C/c2cccc([N+](=O)[O-])c2)n[nH]1 | -10 | -20 | -1 | -7 | 57*
CC(=O)c1sc(-c2ccc(Cl)cc2)nc1C | -14 | 3 | 0 | 1 | -4
Cc1ccc(C2=NOC(C)(c3nnc(-c4ccc(Cl)cc4)o3)C2)cc1 (stereo unspecified) | x | x | x | 7 | x
O=C(NC(=S)N1CCN(c2ccc(F)cc2)CC1)C12CC3CC(CC(C3)C1)C2 | -1 | -8 | 1 | 0 | 80*
NN=C1c2cc([N+](=O)[O-])ccc2-c2ccc([N+](=O)[O-])cc21 | -29 | 5 | 0 | -1 | -1
Cc1cc(C)n2ncc(C(=O)NCc3ccccc3)c2n1 | x | -13 | 1 | -14 | 55*
CCCCNC(=O)c1ccccc1NC(=O)CN(c1ccccc1)S(=O)(=O)N(C)C | 1 | 4 | 2 | -12 | 65*
Cc1ccccc1NC(=S)NN1CCN(C)CC1 | x | -10 | 0 | 7 | -4
Cc1ccc(C)c(NC(=S)N2CCC(N(C)CC3CCCO3)CC2)c1 (stereo unspecified) | x | -1 | -3 | -67 | 91*
CCCOc1ccc(C(=O)Nc2nc(C)c(Cc3ccc4c(c3)OCO4)s2)cc1 | -12 | -7 | 1 | -7 | 64*
COc1cccc(CNC(=O)CCC2CCCN(C(=O)C3CCOCC3)C2)c1 (stereo unspecified) | -27 | -18 | -1 | -17 | -6
CCCCOc1ccc(C(=O)OC2CC(C)N(C)CC2C)cc1 (stereo unspecified) | x | -2 | 0 | -17 | 98*
C/C(=N\NC(=O)c1cccc(S(=O)(=O)Nc2ccccc2Cl)c1)c1ccc(-n2ccnc2)cc1 | x | -9 | -3 | -5 | 2
O=C(N/C(=C/c1cccc([N+](=O)[O-])c1)C(=O)N1CCCCCC1)c1cccs1 | -5 | -17 | -1 | -2 | 61*
CC1CCN(CCc2nc3cc(NS(=O)(=O)c4ccc(F)cc4)ccc3n2C)CC1 | -9 | 4 | 0 | -16 | 99*
Cc1cc(=O)oc2cc(OCc3ccc(S(=O)(=O)N4CCOCC4)cc3)ccc12 | 28 | 5 | 0 | -12 | 80*
CN(C)CCCCOc1ccccc1-c1ccccc1 | x | -2 | -1 | 16 | 20
CCN(CC)CCNC(=O)c1c(O)c2cc(OC)c(OC)cc2[nH]c1=O | -3 | -27 | 2 | -17 | 79*
O=C(Cc1nnc(NC(=O)Nc2ccc(F)cc2)s1)NCc1ccccc1 | 18 | 11 | -1 | -3 | x
SMILES | S1P3 antag | S1P4 antag | S1P4 agonist | MDM2 E3 inh | Lmaj promast
S=C(NC1CCCCC1)N(CCc1ccccc1)CCc1ccccc1 | 5 | -14 | 3 | -16 | 18
CCOC(=O)C1(Cc2ccc(Cl)cc2)CCN(Cc2cn(CC)nc2C)CC1 | 9 | 0 | 0 | -7 | x
CC(C)c1ccc(/C=N/NC(=O)c2nnn(-c3nonc3N)c2CSC2=NCCS2)cc1 | 2 | -2 | 0 | -4 | 97*
COC(=O)C1=C(C)N(C)C(C)=C(C(=O)OC)C1c1ccc(F)c(Br)c1 | 11 | 13 | -1 | 4 | 76*
CCOC(=O)c1c(NC(=O)CC2Nc3ccccc3NC2=O)sc(C)c1C (stereo unspecified) | 1 | 0 | -1 | -1 | 58*
CCOC(=O)c1ccc(NC(=O)CSc2ccc(-c3ccncc3)nn2)cc1 | 0 | 2 | 2 | -4 | 75*
COCCN1CN(S(=O)(=O)c2ccccc2)c2nc3ccccc3nc21 | 2 | 1 | -2 | -6 | 7
CN(C)c1cc[n+](CC(=O)c2ccc(-c3ccccc3)cc2)cc1 | -5 | -19 | 0 | -21 | 100*
COc1ccc(-c2csc(NC(=O)c3ccc(S(=O)(=O)N4CCc5ccccc5C4)cc3)n2)c(OC)c1 | 8 | -21 | 1 | 4 | 90*
CCCn1nnc(NC(=O)/C=C/c2ccccc2)n1 | -10 | 7 | 0 | -1 | 28
CCOC(=O)c1ccc(NC(=S)Nc2cccc(C)n2)cc1 | 1 | -27 | 2 | 16 | 57*
Cc1nc2c3ccccc3n(Cc3ccccc3F)c2s1 | -17 | -14 | 10 | -1 | 56*
O=C(CCSc1nc2ccccc2s1)N/N=C/c1c(O)ccc2ccccc12 | -3 | -5 | -1 | 5 | 58*
C(=N\c1nc2ccccc2n1Cc1ccccc1)/c1cccs1 | -3 | -15 | 1 | -8 | 8
CCn1c2ccccc2c2cc(C3C(C#N)=C(N)Oc4n[nH]c(COC)c43)ccc21 (stereo unspecified) | -27 | 11 | 0 | -1 | 89*
COc1cccc(NC(=S)N2CCC(N(C)CC3CCCO3)CC2)c1 (stereo unspecified) | -10 | -15 | 0 | -2 | 94*
Cc1nc(NC(=O)COC(=O)CCS(=O)(=O)c2ccccc2Cl)c(Cl)cc1Cl | x | -22 | 0 | -3 | 3
Cc1cc(NC(=O)CN2C(=O)NC3(CCCCC3)C2=O)no1 | -6 | 7 | -1 | x | -4
O=C(CNC(=O)c1ccccc1F)N/N=C/c1cc(Br)ccc1OC(=O)/C=C/c1ccco1 | 1 | -17 | -1 | -6 | 87*
C/C(=N\NC(=O)CCCNc1ccc(C)cc1)c1ccccn1 | 1 | -10 | 0 | 6 | 98*
N=c1occ(C(=O)c2cc(F)ccc2O)cc1C(=O)NC1CCCCC1 | 5 | 3 | -1 | -2 | 70*
CC1=CC(C)(C)N2C(=O)C3(C(C#N)=C(N)Oc4cc(C)oc(=O)c43)c3cc(C)cc1c32 (stereo unspecified) | x | -3 | 0 | x | 91*
N#Cc1nc(-c2cccc(Cl)c2)oc1NCc1cccnc1 | x | 15 | 0 | -16 | 100*
CC1CC(=O)C(C2c3ccccc3CCN2C(=O)CCl)C(=O)C1 (stereo unspecified) | -15 | -19 | 2 | -5 | 51*
CC12CCC(C(=O)N3CCC(Cc4ccccc4)CC3)(C(=O)C1=O)C2(C)C (stereo unspecified) | 0 | 3 | 2 | -20 | 6
CC1(C)NC(=O)N(CC(=O)OCC(=O)Nc2cc(S(=O)(=O)N3CCCCC3)ccc2Cl)C1=O | 4 | -27 | 1 | -7 | 70*
Cc1cccc2sc(N(CCN(C)C)C(=O)/C=C/c3cccs3)nc12 | -3 | 5 | 10 | -7 | 19
CCOc1cccc(CNc2ccc(O)cc2)c1OCc1ccc(Cl)cc1Cl | x | -5 | -2 | -16 | 100*
O=C(N1CCOCC1)C(F)(F)C(F)(F)C(F)(F)C(F)(F)C(=O)N1CCOCC1 | 26 | -14 | 1 | -13 | -11
Cc1c(C)n(Cc2ccccc2)c2ccc(C(=O)OCCCN(C)C)cc12 | -1 | -17 | 2 | -7 | 100*
